Source: PubChem BioAssay (Broad Institute)
dFosB act-1 – activators of delta FosB homodimer, primary screen, biochemical, fluorescence polarization, TAMRA-CDK5 oligo, single point; Protein FosB (Mus musculus), P13346; purified delta FosB; percent of positive-control signal above neutral wells; activation, % at 25 µM; 340,000 compounds, 0.99% hits; AID 493131, 2011;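 active means mean activation above about 17%, with every replicate also reaching it, limit read from the data, passing the limit was not always enough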
SR-BI DiI inh – inhibitors of SR-BI mediated HDL lipid uptake, primary screen, ldlA[mSR-BI] cells, fluorescence, single point; AID 488896, 2010; Scavenger receptor class B member 1 (Mus musculus), Q61009; inhibition, % at 12.5 µM; ldlA[mSR-BI] CHO cells, DiI-HDL uptake fluorescence, 3 h; 320,000 compounds, 0.96% hits;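 active means mean replicate inhibition of at least 70% and a set share of replicates each scoring 70 or more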
Target sequence (Q61009 whole entry, looked up): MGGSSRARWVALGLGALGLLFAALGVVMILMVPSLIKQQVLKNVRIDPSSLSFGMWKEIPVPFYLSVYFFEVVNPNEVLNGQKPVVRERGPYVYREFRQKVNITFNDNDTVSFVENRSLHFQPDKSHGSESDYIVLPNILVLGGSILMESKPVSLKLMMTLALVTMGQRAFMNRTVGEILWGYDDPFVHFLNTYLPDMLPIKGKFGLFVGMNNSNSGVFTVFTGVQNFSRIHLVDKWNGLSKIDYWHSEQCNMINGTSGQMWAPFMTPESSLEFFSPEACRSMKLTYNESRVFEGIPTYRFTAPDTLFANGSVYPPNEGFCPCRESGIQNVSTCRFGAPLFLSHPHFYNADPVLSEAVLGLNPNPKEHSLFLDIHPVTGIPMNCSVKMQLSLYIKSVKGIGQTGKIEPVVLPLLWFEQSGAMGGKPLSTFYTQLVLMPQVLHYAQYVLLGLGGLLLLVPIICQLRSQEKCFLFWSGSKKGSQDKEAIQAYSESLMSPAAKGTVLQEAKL
SR-BI DiI-HDL act – activators of SR-BI mediated DiI-HDL uptake, primary screen, ldlA[mSR-BI] CHO cells, DiI fluorescence; 3 h; 100 = double the neutral-control signal; activation, % at 12.5 µM; 320,000 compounds, 0.096% hits;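 active means mean replicate activation of at least 60% and every replicate at or above 60%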
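system = CHO ldlA[mSR-BI] cells, LDL receptor-null, SR-BI overexpressing | medium = Ham's F12 with 0.5% BSA, HEPES 25 mM, pH 7.4 | probe or stimulus = DiI-HDL 10 µg/mL | compound dosing = single-point compound dose | incubation = compound exposure 3 h, 37 °C | technique = DiI fluorescence, bottom read | read-out = cell-associated DiI fluorescence as measure of HDL uptake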
CDK5 inh – inhibitors of human CDK5/p35 kinase, primary screen, biochemical, single concentration. inhibition, % at 10 µM. 330,000 compounds, 0.01% hits. Recombinant CDK5/p35, ADP-Glo luminescence, 60 min. Cyclin-dependent kinase 5 (Homo sapiens) + Cyclin-dependent kinase 5 activator 1 (Homo …;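 active means highest replicate inhibition of at least 50% and at least 75% of replicates reaching 50%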
DiI quench – DiI fluorescence quenching in cell-free counter-screen. AID 540326. AC50, µM (top dose mostly 35 µM). 470 compounds, 20% hits. cell-free DiI-HDL fluorescence quenching, 30 min. shares compounds with SR-BI DiI inh;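 active means quenching, a falling signal, with AC50 below a set limit tied to the top valid dose, actives reach about 32 µM in these data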
dFosB act-2 – activators of mouse delta FosB DNA binding, confirmation, biochemical, fluorescence polarization, TAMRA-CDK5 oligo, cherry-picked samples; purified delta FosB; normalised: neutral wells 0, positive control 100; activation, % at 24.9 µM; 2,400 tested, under 10 active; shares compounds with dFosB act-1;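 active means highest replicate activation at or above 34% and every replicate reaching that threshold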;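 further: higher polarization means more probe DNA bound by delta FosB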
Each line names hits and unclear results; the compound was inactive in the other large screens (follow-up assays come after a bar, where shown). Shown are actives, neighbours in structure and some others; about 2% of the full set was active somewhere.

NCCNc1ccc([N+](=O)[O-])c2cccnc12	dFosB act-1 16 | dFosB act-2 inactive
O=C(COc1ccc2ccc(=O)oc2c1)N1C[C@H]2C[C@@H](C1)c1cccc(=O)n1C2	none
COc1ccc(C(=O)OC2CC[C@@]3(C)C4CCC5[C@]6(O)CC(O)[C@@]7(O)C(CN8CC(C)CCC8[C@@]7(C)O)[C@]6(O)C[C@@]53O[C@]24O)cc1OC (stereo partly drawn)	none
O=C(c1ccc(Cl)cc1)C1CCCN(Cc2ccc3ncccc3c2)C1 (stereo not drawn)	none
O=C(Nc1ccccc1F)OC1CN2CCC1CC2 (stereo not drawn)	SR-BI DiI inh 84 | DiI quench inactive
COc1ccc(S(=O)(=O)N2CC3CC(C2)c2cccc(=O)n2C3)cc1 (stereo not drawn)	none
CCCCCCn1c(=O)c(C(=O)Nc2cnccn2)c(O)c2ccccc21	SR-BI DiI inh 82 | DiI quench inactive
CC(C)(C)c1ccc(S(=O)(=O)N2CC3CC(C2)c2cccc(=O)n2C3)cc1 (stereo not drawn)	none | DiI quench inactive
